{"source": "ChEMBL document CHEMBL5120856", "about": "“New salicylic acid derivatives, double inhibitors of glycolate oxidase and lactate dehydrogenase, as effective agents decreasing oxalate production” (Eur J Med Chem, 2022)", "key": {"2-Hydroxyacid oxidase 1 [1]": {"biological_target": "T1, 2-Hydroxyacid oxidase 1 (Mus musculus, UniProt Q9WU19)", "T1 sequence (Q9WU19 whole entry)": "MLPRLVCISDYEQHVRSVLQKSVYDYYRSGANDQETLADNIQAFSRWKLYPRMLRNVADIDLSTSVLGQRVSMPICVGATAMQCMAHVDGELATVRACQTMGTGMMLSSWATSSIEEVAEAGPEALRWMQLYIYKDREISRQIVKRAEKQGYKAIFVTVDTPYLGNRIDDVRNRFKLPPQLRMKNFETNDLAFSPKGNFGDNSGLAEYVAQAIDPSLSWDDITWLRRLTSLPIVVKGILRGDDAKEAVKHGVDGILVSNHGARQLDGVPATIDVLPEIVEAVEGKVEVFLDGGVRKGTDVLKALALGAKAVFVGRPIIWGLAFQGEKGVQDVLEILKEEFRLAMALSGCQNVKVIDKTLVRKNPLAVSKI", "assay": "Inhibition of N-terminal His-tagged mouse recombinant glycolate oxidase expressed in Escherichia coli BL21 (DE3) cells using glycolate as substrate preincubated for 10 mins followed by substrate addition and measured after 10 mins by Amplex red and horseradish peroxidase based fluorescence assay"}, "[2]": {"biological_target": "T2, L-lactate dehydrogenase B chain (Homo sapiens, UniProt P07195)", "T2 sequence (P07195 whole entry)": "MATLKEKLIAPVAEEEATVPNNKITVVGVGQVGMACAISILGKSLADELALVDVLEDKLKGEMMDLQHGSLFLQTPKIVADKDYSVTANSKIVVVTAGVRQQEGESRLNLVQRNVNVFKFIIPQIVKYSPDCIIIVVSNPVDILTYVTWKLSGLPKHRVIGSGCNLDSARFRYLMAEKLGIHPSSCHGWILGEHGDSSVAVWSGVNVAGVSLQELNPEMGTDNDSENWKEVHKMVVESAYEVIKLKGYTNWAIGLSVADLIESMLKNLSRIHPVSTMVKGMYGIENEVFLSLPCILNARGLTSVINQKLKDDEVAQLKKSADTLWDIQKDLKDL", "assay": "Inhibition of human recombinant LDHB using pyruvate as substrate preincubated for 10 mins followed by substrate addition and measured every 60 sec for 10 mins in the presence of NADH by fluorescence assay"}, "2-Hydroxyacid oxidase 1 [3]": {"biological_target": "T1, 2-Hydroxyacid oxidase 1", "assay": "Non-competitive mixed inhibition of N-terminal His-tagged mouse recombinant glycolate oxidase expressed in Escherichia coli BL21 (DE3) cells assessed as inhibition constant using varying concentration of glycolate as substrate measured every 60 sec for 15 mins by Amplex red and horseradish peroxidase based fluorescence assay"}, "[4]": {"biological_target": "T2, L-lactate dehydrogenase B chain", "assay": "Non-competitive inhibition of human recombinant LDHB assessed as inhibition constant using varying concentration of pyruvate as substrate preincubated for 10 mins followed by substrate addition and measured every 60 sec for 10 mins in the presence of NADH by fluorescence assay"}, "[5]": {"biological_target": "T2, L-lactate dehydrogenase B chain", "assay": "Mixed inhibition of human recombinant LDHB assessed as inhibition constant using varying concentration of pyruvate as substrate preincubated for 10 mins followed by substrate addition and measured every 60 sec for 10 mins in the presence of NADH by fluorescence assay"}, "[6]": {"biological_target": "T3, 2-Hydroxyacid oxidase 1 (Mus musculus) (UniProt Q9WU19)", "T3 sequence (whole entry)": "T1 sequence (Q9WU19 whole entry)", "assay": "Non-competitive mixed inhibition of N-terminal His-tagged mouse recombinant glycolate oxidase expressed in Escherichia coli BL21 (DE3) cells assessed as decrease in Vmax with increase in apparent Km using glycolate as substrate upto 60 microM"}, "Hepatocyte [7]": {"tested_on": "Hepatocyte", "assay": "Cytotoxicity against hyperoxaluric-primary hepatocyte isolated from Hoga1-knockdown PH3 C57BL/6 mouse assessed as cell death at 10 uM by MTS assay", "assay_type": "toxicity, cell-based", "settings": "hepatocytes, Hoga1-knockdown PH3, 10 µM", "method_in_brief": "(§1)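 Primary hepatocytes from Agxt1-/- (PH1, 5 mM glycolate), Grhpr-/- (PH2, 10 mM glycolate) or Hoga1-/- (PH3, 10 mM hydroxyproline) mice, incubated with inhibitor at 10 μM; viability followed through the oxalate assay by MTS tetrazolium method.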"}, "Hepatocyte [8]": {"tested_on": "Hepatocyte", "assay": "Cytotoxicity against hyperoxaluric-primary hepatocyte isolated from Grhpr-knockdown PH2 C57BL/6 mouse assessed as cell death at 10 uM by MTS assay", "assay_type": "toxicity, cell-based", "settings": "hepatocytes, Grhpr-knockdown PH2 (primary hyperoxaluria type 2)", "method_in_brief": "as §1"}, "Hepatocyte [9]": {"tested_on": "Hepatocyte", "assay": "Cytotoxicity against hyperoxaluric-primary hepatocyte isolated from Agxt1-knockdown PH1 C57BL/6 mouse assessed as cell death at 10 uM by MTS assay", "assay_type": "toxicity, cell-based", "settings": "hepatocytes, Agxt1-knockdown PH1, 10 µM", "method_in_brief": "as §1"}, "Hepatocyte [10]": {"tested_on": "Hepatocyte", "assay": "Inhibition of GO/LDHA in hyperoxaluric-primary hepatocyte isolated from Agxt1 knockdown PH1 C57BL/6 mouse assessed as reduction in extracellular oxalate concentration at 10 uM measured at 48 hrs in the presence of glycolate relative to control", "assay_type": "cell-based", "parameters": "scale not given: the % may be the effect or the level left", "method_in_brief": "(§2)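 Agxt1-/- mouse primary hepatocytes cultured with 5 mM glycolate, inhibitor at 10 μM; extracellular oxalate measured by colorimetric kit 24 and 48 h after inhibitor addition; relative oxalate = oxalate with inhibitor over oxalate without inhibitor; negative values mean below detection limit; mean of three/four replicates ± SD.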"}, "Hepatocyte [11]": {"tested_on": "Hepatocyte", "assay": "Inhibition of GO/LDHA in hyperoxaluric-primary hepatocyte isolated from Agxt1 knockdown PH1 C57BL/6 mouse assessed as reduction in relative oxalate output at 10 uM measured at 24 hrs in the presence of glycolate relative to control", "assay_type": "cell-based", "parameters": "scale not given: the % may be the effect or the level left", "method_in_brief": "as §2"}, "Hepatocyte [12]": {"tested_on": "Hepatocyte", "assay": "Inhibition of GO/LDHA in hyperoxaluric-primary hepatocyte isolated from Grhpr-knockdown PH2 C57BL/6 mouse assessed as reduction in relative oxalate output at 10 uM measured at 24 hrs in the presence of glycolate relative to control", "assay_type": "cell-based", "parameters": "scale not given: the % may be the effect or the level left", "method_in_brief": "(§3)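 Grhpr-/- mouse primary hepatocytes cultured with 10 mM glycolate, inhibitor at 10 μM; extracellular oxalate determined colorimetrically at 24 and 48 h post-treatment, expressed relative to untreated medium (RO); negative RO means below detection limit; three/four replicates, mean ± SD.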"}, "Hepatocyte [13]": {"tested_on": "Hepatocyte", "assay": "Inhibition of GO/LDHA in hyperoxaluric-primary hepatocyte isolated from Hoga1-knockdown PH3 C57BL/6 mouse assessed as reduction in relative oxalate output at 10 uM measured at 24 hrs in the presence of hydroxyproline relative to control", "assay_type": "cell-based", "parameters": "scale not given: the % may be the effect or the level left", "method_in_brief": "(§4)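 Hoga1-/- mouse primary hepatocytes challenged with 10 mM hydroxyproline, inhibitor 10 μM; extracellular oxalate measured by colorimetric kit 24 and 48 h after dosing, given as ratio to oxalate without inhibitor; negative values are below detection limit; mean of three/four replicates ± SD.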"}, "Hepatocyte [14]": {"tested_on": "Hepatocyte", "assay": "Inhibition of GO/LDHA in hyperoxaluric-primary hepatocyte isolated from Grhpr-knockdown PH2 C57BL/6 mouse assessed as reduction in relative oxalate output at 10 uM measured at 48 hrs in the presence of glycolate relative to control", "assay_type": "cell-based", "parameters": "scale not given: the % may be the effect or the level left", "method_in_brief": "as §3"}, "Hepatocyte [15]": {"tested_on": "Hepatocyte", "assay": "Inhibition of GO/LDHA in hyperoxaluric-primary hepatocyte isolated from Hoga1-knockdown PH3 C57BL/6 mouse assessed as reduction in relative oxalate output at 10 uM measured at 48 hrs in the presence of hydroxyproline relative to control", "assay_type": "cell-based", "parameters": "scale not given: the % may be the effect or the level left", "method_in_brief": "as §4"}, "[16]": {"assay": "Inhibition of GO/LDHA in hyperoxaluric-primary hepatocyte isolated from Agxt1 knockdown PH1 C57BL/6 mouse measured at 24 hrs in the presence of 5 mM glycolate", "assay_type": "cell-based", "method_in_brief": "(§5)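 Agxt1-/- hepatocytes with 5 mM glycolate; eight inhibitor concentrations per replicate; extracellular oxalate measured colorimetrically at 24 or 48 h; EC50 as mean of three/four replicates ± SD.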"}, "[17]": {"assay": "Inhibition of GO/LDHA in hyperoxaluric-primary hepatocyte isolated from Grhpr-knockdown PH2 C57BL/6 mouse measured at 24 hrs in the presence of 10 mM glycolate", "assay_type": "cell-based", "method_in_brief": "(§6)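 Grhpr-/- hepatocytes with 10 mM glycolate; eight inhibitor concentrations per replicate; colorimetric extracellular oxalate at 24 or 48 h; EC50 as mean of three/four replicates ± SD.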"}, "[18]": {"assay": "Inhibition of GO/LDHA in hyperoxaluric-primary hepatocyte isolated from Hoga1-knockdown PH3 C57BL/6 mouse measured at 24 hrs in the presence of hydroxyproline", "assay_type": "cell-based", "method_in_brief": "(§7)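 Hoga1-/- hepatocytes with 10 mM hydroxyproline; eight inhibitor concentrations per replicate; colorimetric extracellular oxalate at 24 or 48 h; EC50 as mean of three/four replicates ± SD.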"}, "[19]": {"assay": "Inhibition of GO/LDHA in hyperoxaluric-primary hepatocyte isolated from Agxt1 knockdown PH1 C57BL/6 mouse measured at 48 hrs in the presence of 5 mM glycolate", "assay_type": "cell-based", "method_in_brief": "as §5"}, "[20]": {"assay": "Inhibition of GO/LDHA in hyperoxaluric-primary hepatocyte isolated from Grhpr-knockdown PH2 C57BL/6 mouse measured at 48 hrs in the presence of 10 mM glycolate", "assay_type": "cell-based", "method_in_brief": "as §6"}, "[21]": {"assay": "Inhibition of GO/LDHA in hyperoxaluric-primary hepatocyte isolated from Hoga1-knockdown PH3 C57BL/6 mouse measured at 48 hrs in the presence of hydroxyproline", "assay_type": "cell-based", "method_in_brief": "as §7"}, "HEK293": {"tested_on": "HEK293", "assay": "Cytotoxicity against HEK293 cells assessed as reduction in cell viability upto 50 uM measured after 48 hrs by MTT assay", "assay_type": "toxicity, cell-based", "settings": "human, hek293, 48 h"}, "[22]": {"assay": "In vivo inhibition of GO/LDHA in Agxt1 knockdown PH1 C57BL/6 mouse assessed as decrease in urine oxalate level at 20 mg/kg, po administered for 5 days relative to control", "assay_type": "functional", "parameters": "scale not given: the % may be the effect or the level left", "settings": "time 5 day", "method_in_brief": "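Agxt1-/- (PH1) mice, ten males, dosed orally at 20 mg/kg body weight once daily for 5 days. 24-h urine was collected, and oxalate was normalised to creatinine. Urine glycolate was also measured. Values are expressed as % of each animal's own basal pre-treatment excretion, which serves as the control, and are reported as mean ± SE.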"}, "Mus musculus": {"tested_on": "Mus musculus", "assay": "In vivo inhibition of GO/LDHA in Agxt1 knockdown PH1 C57BL/6 mouse assessed as increase in urine glycolate level at 20 mg/kg, po administered for 5 days relative to control", "assay_type": "functional, organism-based", "settings": "time 5.0 day", "method_in_brief": "(§8)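 Ten male Agxt1-/- mice dosed orally at 20 mg/kg daily for 5 days; 24-h urine oxalate (creatinine-normalized) and glycolate compared with pre-treatment baseline; clinical signs of toxicity monitored; mean ± SE.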"}, "[23]": {"assay": "Toxicity in Agxt1 knockdown PH1 C57BL/6 mouse assessed as tolerance at 20 mg/kg, po administered for 5 days", "assay_type": "organism-based", "settings": "in vivo, pH 1, 20 mg/kg, 120 h, time 5 day", "method_in_brief": "as §8"}, "[24]": {"assay": "Toxicity in Agxt1 knockdown PH1 C57BL/6 mouse assessed as clinical signs of toxicity at 20 mg/kg, po administered for 5 days", "assay_type": "organism-based", "settings": "in vivo, pH 1, 20 mg/kg, 120 h, time 5 day", "method_in_brief": "as §8"}}, "note": "Calls of active or inactive are those of the source. No cut-off for these calls is given here.", "data": [{"compound": "C#CCNCc1ccc(-c2ccc(O)c(C(=O)O)c2)o1.N", "values": [{"measurement": "IC50", "setting": "2-Hydroxyacid oxidase 1 [1]", "result": 8.1, "unit": "µM"}, {"measurement": "IC50", "setting": "[2]", "result": 11.8, "unit": "µM"}, {"measurement": "Ki", "setting": "2-Hydroxyacid oxidase 1 [3]", "result": 10.5, "unit": "µM"}, {"measurement": "Ki", "setting": "[4]", "result": 5.1, "unit": "µM"}, {"measurement": "Ki", "setting": "[5]", "result": 2, "unit": "µM"}, {"measurement": "inhibition", "setting": "[6]", "result": "Active"}, {"measurement": "Activity", "setting": "Hepatocyte [7]", "result": "Non-Toxic"}, {"measurement": "Activity", "setting": "Hepatocyte [8]", "result": "Non-Toxic"}, {"measurement": "Activity", "setting": "Hepatocyte [9]", "result": "Non-Toxic"}, {"measurement": "Activity", "setting": "Hepatocyte [10]", "result": 70, "unit": "%"}, {"measurement": "Activity", "setting": "Hepatocyte [11]", "result": 90, "unit": "%"}, {"measurement": "Activity", "setting": "Hepatocyte [12]", "result": 90, "unit": "%"}, {"measurement": "Activity", "setting": "Hepatocyte [13]", "result": 90, "unit": "%"}, {"measurement": "Activity", "setting": "Hepatocyte [14]", "result": 70, "unit": "%"}, {"measurement": "Activity", "setting": "Hepatocyte [15]", "result": 70, "unit": "%"}, {"measurement": "EC50", "setting": "[16]", "result": 4, "unit": "µM"}, {"measurement": "EC50", "setting": "[17]", "result": 1.2, "unit": "µM"}, {"measurement": "EC50", "setting": "[18]", "result": 1.7, "unit": "µM"}, {"measurement": "EC50", "setting": "[19]", "result": 3.8, "unit": "µM"}, {"measurement": "EC50", "setting": "[20]", "result": 2.7, "unit": "µM"}, {"measurement": "EC50", "setting": "[21]", "result": 1.9, "unit": "µM"}, {"measurement": "Activity", "setting": "HEK293", "result": "Non-Toxic"}, {"measurement": "Activity", "setting": "[22]", "result": 50, "unit": "%"}, {"measurement": "Activity", "setting": "Mus musculus", "result": "Active"}, {"measurement": "Activity", "setting": "[23]", "result": "Non-Toxic"}, {"measurement": "Activity", "setting": "[24]", "result": "Non-Toxic"}]}]}
